The term AC50 denotes the concentration at which the activity in the assay is half-maximal.

The source of these data is PubChem BioAssay AID977616 (Broad Institute, 2014).

Calls of active or inactive are those of the source.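 Rule for the calls: active = falling-signal curve whose AC50 is at most twice the highest valid dose tested; inconclusive = flat fit showing 30 to 70% signal loss, or poor fit; inactive = the rest, including opposite-direction effects.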

Assay [1] can be described thus: HepG2 cell cytotoxicity, dose response, cytotoxicity control, CellTiter-Glo luminescence, dry powder, set 14 (AID 977616). The conditions noted are these: HepG2 viability, CellTiter-Glo ATP luminescence, 72 h. The method, boiled down: (§1)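 Test system: Wild-type HepG2 cells | Amount: 2000 HepG2 cells per well | Dosing: Compound tested at multiple concentrations (dose series) | Timing: Seeding 24 h pre-dose, 72 h exposure, 37 °C, 5% CO2 | Technique: CellTiter-Glo luminescence, reagent diluted 1:1 in PBS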
A general note: In ATP-based viability assays light output follows the ATP content of the culture.

The subject of assay [2] is HepG2 viability, CellTiter-Glo ATP luminescence, 72 h. The assay is described as above. In short, it runs like this: as §1

For the molecule `CO[C@H]1CN(C)C(=O)c2ccc(NC(=O)c3ccc(F)cc3)cc2OC[C@H](C)N(C(=O)c2ccc(F)cc2)C[C@@H]1C`, the activity change, negative = cytotoxicity in assay [1] (at 26 µM (top of the series)) is 11.6% (inactive).
On to `Cc1cccc(-c2ccc(CN(C)C[C@@H]3Oc4cc(C#C[C@@H](C)O)ccc4S(=O)(=O)N([C@@H](C)CO)C[C@@H]3C)cc2)c1`, for which the AC50 in assay [2] was 23.1 µM.
On the same count and under the same terms, the value for `COc1ccccc1-c1ccc(CN(C)C[C@@H]2Oc3cc(C#C[C@@H](C)O)ccc3S(=O)(=O)N([C@@H](C)CO)C[C@@H]2C)cc1` was 20.4 µM; that for `C[C@@H]1CN([C@@H](C)CO)S(=O)(=O)c2ccc(C#C[C@@H](C)O)cc2O[C@H]1CN(C)Cc1ccc(-c2ccccc2)cc1` was 17.8 µM.
For `C[C@@H]1CN([C@H](C)CO)S(=O)(=O)c2ccc(C#C[C@@H](C)O)cc2O[C@@H]1CN(C)Cc1ccc(-c2ccccc2)cc1`, the activity change, negative = cytotoxicity in assay [1] (at 26 µM (top of the series)) was -8.68% (inactive).
Regarding `C[C@@H](O)C#Cc1ccc2c(c1)O[C@@H](CN(C)Cc1ccc(-c3cccc(Cl)c3)cc1)[C@@H](C)CN([C@@H](C)CO)S2(=O)=O`, the half-maximal activity concentration (AC50) in assay [2] was 25.4 µM.
For the molecule `C[C@@H](O)C#Cc1ccc2c(c1)O[C@H](CN(C)Cc1ccc(-c3ccccc3)cc1)[C@@H](C)CN([C@@H](C)CO)S2(=O)=O`, the AC50 in assay [2] is 20 µM.
For the molecule `C[C@H]1CN([C@@H](C)CO)S(=O)(=O)c2ccc(Br)cc2O[C@H]1CN(C)Cc1ccc(-c2ccccc2)cc1`, the activity change, negative = cytotoxicity in assay [1] (at 26 µM (top of the series)) is 14.1% (inactive).
Regarding `C[C@H](O)C#Cc1ccc2c(c1)O[C@H](CN(C)Cc1ccc(-c3ccccc3)cc1)[C@@H](C)CN([C@@H](C)CO)S2(=O)=O`, in assay [2], the concentration at half-maximal activity (AC50) is 4.56 µM.
For the molecule `C[C@@H](O)C#Cc1ccc2c(c1)O[C@@H](CN(C)Cc1ccc(-c3ccc(Cl)cc3)cc1)[C@@H](C)CN([C@@H](C)CO)S2(=O)=O`, the AC50 in assay [2] is 21.6 µM.
`C[C@@H](O)C#Cc1ccc2c(c1)O[C@@H](CN(C)Cc1cccnc1)[C@@H](C)CN([C@@H](C)CO)S2(=O)=O`: the activity change, negative = cytotoxicity in assay [1] (at 26 µM (top of the series)) was 2.57% (inactive).
As to `C[C@H](O)C#Cc1ccc2c(c1)O[C@@H](CN(C)Cc1ccc(-c3ccccc3)cc1)[C@@H](C)CN([C@@H](C)CO)S2(=O)=O`, the AC50 in assay [2] is > 52 µM (inactive).
Turning to `CNC[C@@H]1Oc2cc(Br)ccc2S(=O)(=O)N([C@@H](C)CO)C[C@@H]1C`, the activity change, negative = cytotoxicity in assay [1] (at 26 µM (top of the series)) was -25.9% (inactive).
Consider `C[C@H](O)C#Cc1ccc2c(c1)O[C@H](CN(C)Cc1ccc(-c3ccccc3)cc1)[C@H](C)CN([C@@H](C)CO)S2(=O)=O`, for which the activity change, negative = cytotoxicity in assay [1] (at 26 µM (top of the series)) is -13.4% (inactive).
On to `COc1cccc(-c2ccc(CN(C)C[C@@H]3Oc4cc(C#C[C@@H](C)O)ccc4S(=O)(=O)N([C@@H](C)CO)C[C@@H]3C)cc2)c1`, for which the AC50 in assay [2] was 22.5 µM.
On the same count and under the same terms, the value for `C[C@H](O)C#Cc1ccc2c(c1)O[C@@H](CN(C)Cc1ccc(-c3ccccc3)cc1)[C@H](C)CN([C@H](C)CO)S2(=O)=O` was 19.2 µM.
Regarding `C[C@H](O)C#Cc1ccc2c(c1)O[C@@H](CN(C)Cc1ccc(-c3ccccc3)cc1)[C@@H](C)CN([C@H](C)CO)S2(=O)=O`, in assay [1] (at 12 µM (top of the series)), the activity change, negative = cytotoxicity was -7.08% (inactive).
Turning to `C[C@H]1CN([C@@H](C)CO)S(=O)(=O)c2ccc(-c3ccc(O)cc3)cc2O[C@H]1CN(C)Cc1ccc(-c2ccccc2)cc1`, the AC50 in assay [2] is > 52 µM (inactive).
Same read-out and setting: the same measure for `C[C@H](O)C#Cc1ccc2c(c1)O[C@H](CN(C)Cc1ccc(-c3ccccc3)cc1)[C@@H](C)CN([C@H](C)CO)S2(=O)=O`: 21.2 µM.
Consider `C[C@@H](O)C#Cc1ccc2c(c1)O[C@@H](CN(C)Cc1ccncc1)[C@@H](C)CN([C@@H](C)CO)S2(=O)=O`, for which the activity change, negative = cytotoxicity in assay [1] (at 26 µM (top of the series)) is -6.07% (inactive).
As for `COc1ccc(-c2ccc(CN(C)C[C@@H]3Oc4cc(C#C[C@@H](C)O)ccc4S(=O)(=O)N([C@@H](C)CO)C[C@@H]3C)cc2)cc1`, in assay [2], the AC50 is 20.2 µM.
On the same count and under the same terms, the value for `C[C@H](O)C#Cc1ccc2c(c1)O[C@@H](CN(C)Cc1ccc(-c3ccccc3)cc1)[C@H](C)CN([C@@H](C)CO)S2(=O)=O` was 19.7 µM.
On to `C[C@@H](O)C#Cc1ccc2c(c1)O[C@@H](CN(C)Cc1ccc(-c3ccccc3Cl)cc1)[C@@H](C)CN([C@@H](C)CO)S2(=O)=O`, for which the concentration at half-maximal activity (AC50) in assay [2] is 25.9 µM.
For `C[C@H](CO)N1C[C@H](C)[C@H](CN(C)Cc2ccc(-c3ccccc3)cc2)Oc2cc(C#C[C@@H](C)O)ccc2S1(=O)=O`, the activity change, negative = cytotoxicity in assay [1] (at 26 µM (top of the series)) was 0.52% (inactive).
Same read-out and setting: the same measure for `C[C@@H](O)C#Cc1ccc2c(c1)O[C@@H](CN(C)S(=O)(=O)c1ccc(-c3ccccc3)cc1)[C@@H](C)CN([C@@H](C)CO)S2(=O)=O`: -8.38% (inactive).
